Rows were chosen to be rich in hits. Some 5.9% of all compounds tested hit in one or more screens of this group.
Pyk2 oligo antag = Pyk2 (human) oligomerization antagonism. AID 1347419. Q293 cells, Pyk2 FERM NanoBiT luminescence; active compounds read low. z-score (the deposit names both 25 µM and 10 µM). Q14289. 99,000 tested, 0.83% active;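 active = Z-score of -3 or lower, scaled per plate to the spread of control and sample wells; inactive = z-score above -3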;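 note: negative z-score means lost luminescence so less FERM oligomerization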
Target sequence (Q14289 whole entry, looked up): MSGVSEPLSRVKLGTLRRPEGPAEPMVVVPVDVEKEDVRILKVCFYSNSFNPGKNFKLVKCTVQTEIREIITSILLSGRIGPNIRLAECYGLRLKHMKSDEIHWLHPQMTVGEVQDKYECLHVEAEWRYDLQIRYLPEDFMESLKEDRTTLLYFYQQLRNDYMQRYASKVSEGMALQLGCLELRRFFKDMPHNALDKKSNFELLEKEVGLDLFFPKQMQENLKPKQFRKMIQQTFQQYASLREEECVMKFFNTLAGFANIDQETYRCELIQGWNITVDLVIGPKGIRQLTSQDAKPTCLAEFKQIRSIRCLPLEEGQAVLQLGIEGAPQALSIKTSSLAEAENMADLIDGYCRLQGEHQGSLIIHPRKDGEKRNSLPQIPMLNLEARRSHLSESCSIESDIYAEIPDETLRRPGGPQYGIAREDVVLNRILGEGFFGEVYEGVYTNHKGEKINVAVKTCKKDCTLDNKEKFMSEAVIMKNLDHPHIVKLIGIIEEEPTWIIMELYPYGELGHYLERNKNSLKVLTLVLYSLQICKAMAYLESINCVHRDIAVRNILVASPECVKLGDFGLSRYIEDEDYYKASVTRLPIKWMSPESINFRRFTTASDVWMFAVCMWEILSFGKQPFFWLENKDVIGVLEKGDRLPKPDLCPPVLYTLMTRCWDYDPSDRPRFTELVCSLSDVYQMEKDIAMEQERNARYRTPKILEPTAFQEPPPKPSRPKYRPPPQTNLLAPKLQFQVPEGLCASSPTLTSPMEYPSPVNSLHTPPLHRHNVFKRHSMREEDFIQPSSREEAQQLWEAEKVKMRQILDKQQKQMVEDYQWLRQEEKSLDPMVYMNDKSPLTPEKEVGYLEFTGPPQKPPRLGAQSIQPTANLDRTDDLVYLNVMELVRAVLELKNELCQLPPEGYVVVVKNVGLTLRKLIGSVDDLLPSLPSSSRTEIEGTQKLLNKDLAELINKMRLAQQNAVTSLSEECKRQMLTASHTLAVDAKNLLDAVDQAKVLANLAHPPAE
H69AR inhibit = blocks growth of human H69AR lung tumor cells; H69AR lung tumor viability, ATP luminescence, 72 h; active compounds read low; viability, % at 10 µM; 85,000 tested, 6% active;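 active = viability at or below 40%; inactive = viability above 40%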;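 note: multidrug resistant small cell line overexpressing MRP-1 efflux transporter; 100% = mean luminescence of untreated control wells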
Jurkat tox 60K = cytotoxic compounds reducing Jurkat cell viability | Jurkat E6.1 viability, ATP luminescence, 48 h | inhibition, % at 4 µM | 56,000 tested, 1.2% active;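 active = inhibition above the mean inhibition of all tested compounds plus 3 SD, cut at about 28% in these data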
Lung fibro prol = blocks proliferation of human lung fibroblasts; viability, % at 10 µM; AID 719; 85,000 tested, 1.1% active; LL 47 human lung fibroblast viability, ATP luminescence; active compounds read low;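 active = viability at or below 50% in the single dose screen; inactive = viability above 50%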;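 note: compound exposure lasted 72 h before the ATP readout; 100% = median luminescence of untreated cell-only wells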
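Signal: luminescent ATP detection, CellTiter-Glo; assay system: LL 47 human lung fibroblasts; input: 1,150 cells/well; incubation: overnight cell rest, 72 h compound treatment at 37 °C; measure: % viability versus median cells-only luminescence; medium: IMEM growth medium with 15% fetal bovine serum; dosing: compound addition at 0.1% DMSO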
HUVEC inhibit = blocks proliferation of human endothelial cells; HUVEC proliferation, CellTiter-Glo luminescence, 72 h; active compounds read low; viability, % at 10 µM (by protocol); 86,000 tested, 1.1% active; AID 648;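 active = viability at or below 30%; inactive = viability above 30%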;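 note: 100% = median luminescence of DMSO-only cell control wells on each plate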
MT1-MMP txn act = activates MT1-MMP transcription; 86,000 tested, 0.16% active; HT1080 MT1-MMP promoter luciferase reporter, luminescence, overnight; active compounds read high; activation factor at 10 µM;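 active = activation factor of at least 2 for MT1-MMP transcription at 10 µM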
* = called active by the depositor; . = not tested or not shown.

SMILES | Pyk2 oligo antag | H69AR inhibit | Jurkat tox 60K | Lung fibro prol | HUVEC inhibit | MT1-MMP txn act
N#Cc1c(C(F)(F)F)cc(-c2ccccc2)nc1SCc1nc(N)nc(N2CCOCC2)n1 | -2.5 | 21* | -6 | 75 | 63 | 1.2
C=CCOC(=O)C1=C(C)NC(SC)=C(C#N)C1c1cccs1 (centres undefined) | -2.4 | 20* | . | 65 | 55 | 1.1
CON(C)c1nc(NCC(C)C)nc(OCC#N)n1 | 0.49 | . | . | . | . | .
N#C/C(=C\c1ccc(Cl)cc1Cl)c1n[nH]c(Cn2cncn2)n1 | 1.1 | 90 | . | 106 | 88 | .
c1ccc(CNCc2ccc3c(c2)OCO3)nc1 | 0.31 | 96 | . | 74 | 111 | 1.1
COc1ccc(-c2csc(NC(=O)C3CCCCN3S(=O)(=O)c3ccccc3)n2)cc1 (centres undefined) | -3.4* | 44 | . | 104 | 82 | 1.1
CCCCCCCCCCCC(=O)N/N=C/c1ccco1 | 1.6 | . | . | . | . | .
O=C(NCc1ccco1)c1ccc(Cn2c(=O)c3ccccc3n(Cc3ccc(Cl)cc3)c2=O)cc1 | -0.78 | 23* | . | 69 | 70 | 1
Cc1sc(/N=C/c2ccccc2O)c(C#N)c1C | . | 104 | . | 98 | 82 | 2*
Cc1oc(-c2ccccc2)cc1C(=O)Nc1cccc(C(=O)O)c1 | -0.82 | 81 | 5 | 103 | 82 | 1.3
Cc1ccc(Nc2nc3c(c(=O)[nH]c(=O)n3C)n2Cc2ccc(F)cc2)cc1 | -0.67 | 94 | . | 103 | 92 | 1.3
Cc1ccc(C(=O)CCC(=O)Nc2cccc(C(F)(F)F)c2)cc1 | 0.83 | . | . | . | . | .
COc1cc(C)c(C(N)=O)c(OC)n1 | 0.64 | 105 | -8 | 105 | 110 | 1.1
Cc1cc(C)c(O)c(-c2cc(C(=O)Nc3ccc(S(=O)(=O)N4CCOCC4)cc3)[nH]n2)c1 | -3.2* | 9.2* | 22 | 41* | 36 | 0.9
CCN=c1scc(-c2ccco2)n1/N=C/c1ccc(OC)c(O)c1 | 2.2 | 49 | . | 111 | 88 | 1.3
COc1ccc(-c2nc3scc(-c4ccccc4)n3n2)cc1 | -0.58 | 31* | 11 | 74 | 67 | 1.4
CN1/C(=C\C(=O)c2ccco2)C(C)(C)c2ccccc21 | -0.29 | 68 | 26 | 99 | 96 | 1
CCCCNC(=O)c1sc(=S)n(-c2ccccc2OC)c1N | 1.1 | 95 | . | 95 | 104 | 1
CCN(CC)CC(=O)Nc1cc(C)c2c(=O)oc3ccccc3c2n1 | . | 41 | -4 | 93 | 85 | 1
O=C(N/N=C/c1ccc(OCCCF)cc1)c1cc(OCC(F)(F)F)ccc1OCC(F)(F)F | 1.7 | . | . | . | . | .
CCOC(=O)c1ccc(NC(=O)CCc2nc(-c3ccc(Cl)cc3)no2)cc1 | -0.13 | 24* | 6 | 92 | 57 | 1
CC1(C)Cc2c(sc(NC(=O)c3ccc(Br)o3)c2C#N)CO1 | -0.89 | 91 | . | 104 | 97 | 2.3*
C=CCN1C(=NC(=O)CC)SC2CS(=O)(=O)CC21 (centres undefined) | -0.04 | 88 | . | 111 | 98 | 1.2
COc1ccc(-c2cnc(SCC(=O)Nc3nc(C(C)(C)C)cs3)n2Cc2ccco2)cc1 | 0.59 | 57 | . | 89 | 81 | 1.3
Cc1cccc(Nc2nc(-c3ccccn3)cs2)n1 | -0.14 | 3.9* | 3 | 69 | 60 | 0.9
SMILES | Pyk2 oligo antag | H69AR inhibit | Jurkat tox 60K | Lung fibro prol | HUVEC inhibit | MT1-MMP txn act
CCCC[n+]1ccn(-c2nc3ccccc3nc2[N-]S(=O)(=O)c2ccccc2)c1 | 0.08 | 93 | . | 96 | 101 | 0.9
CCOC(=O)c1c(CN2CCN(C)CC2)n(C)c2cc(Br)c(OC)cc12 | -0.38 | 7.3* | . | 71 | 33 | 1.1
Nc1c(C(O)(C(F)(F)F)C(F)(F)F)cc(C(O)(C(F)(F)F)C(F)(F)F)c2ccccc12 | -2.1 | 25* | . | 70 | 70 | 1.2
CC(=O)CC1OC(=O)C(Br)=C1NCc1ccccc1 (centres undefined) | 0.32 | . | 49* | . | . | 1.1
COc1ccc(OC)c(C2=Nn3c(nnc3C3CCCCC3)SC2)c1 | -1.4 | 103 | . | 94 | 91 | 1.1
CC1=C(C#N)c2nc(N)c(C#N)c(C)c2/C1=C\c1ccccc1 | . | 1.6* | 1 | 8.1* | 13* | 1.3
Cc1ccc(NC(=O)/C(=C\c2cccnc2)NC(=O)c2ccco2)cc1 | -0.79 | . | . | . | . | .
Cc1ccc(Cn2nc(C)c(NC(=O)c3cc(-c4ccc5c(c4)OCO5)on3)c2C)cc1 | . | 7.4* | -8 | 93 | 34 | 1.2
C/C(=C\c1ccco1)C1C(C#N)=C(N)OC2=C1C(=O)CC(C)(C)C2 (centres undefined) | 0.67 | 88 | -7 | 97 | 102 | 1
c1csc(CCNc2ncnc3sc4c(c23)CCC4)c1 | . | 53 | 40* | 85 | 63 | .
CSc1ccc(/C=N/NC(=O)c2sccc2C)cc1 | 0.9 | . | . | . | . | .
N=C1C(c2nc3ccccc3[nH]2)=C(O)CN1c1ccccc1 | 0.67 | 32* | 16 | 94 | 94 | 1.5
COc1cc(C2Nn3c(nnc3-c3ccccc3OC)S2)ccc1O (centres undefined) | 0.62 | 86 | . | 103 | 101 | 1.2
Cn1cnnc1SCCn1c(N2CCCCC2)nc2c1c(=O)[nH]c(=O)n2C | -0.04 | 96 | -1 | 101 | 90 | 1.1
COc1ccc(N2C(=O)NC3CC2(C)Oc2ccccc23)cc1OC (centres undefined) | -0.76 | 26* | 4 | 103 | 96 | 1.1
COC(=O)c1ccc(NC(=O)Cn2nc(-c3ccncc3)nc2SCC(=O)Nc2nccs2)cc1 | -1.4 | . | . | . | . | .
COC(=O)c1ccccc1NC(=O)CSc1nnc(Cc2ccc(Cl)cc2)o1 | 0.68 | 94 | -1 | 99 | 108 | 1
CCOC(=O)c1oc2ccc(S(=O)(=O)Nc3ccc4c(c3)n(C)c(=O)n4C)cc2c1C | -1.1 | 66 | 44* | 81 | 92 | 1.3
CCOC(=O)n1c(=O)oc2ccc(Cl)cc21 | 0.75 | 38* | . | 95 | 68 | 1.3
COc1ccc(C2CC(=O)C(C=NCCN3CCN(C(C)=O)CC3)=C(O)C2)cc1OC (centres undefined) | . | 104 | 0 | 100 | 94 | 1.1
Cc1cc(NC(=O)COC(=O)c2ccc(NS(=O)(=O)c3ccc(C)c(C)c3)cc2)no1 | -0.07 | 106 | . | 100 | 90 | 1
CCn1cc([N+](=O)[O-])c(C(=O)Nc2ccc(Br)cn2)n1 | -0.42 | . | . | . | . | .
COc1cc(C2=NOC(C(=O)Nc3ccc(C(C)=O)cc3)C2)cc(OC)c1OC (centres undefined) | 0.18 | 98 | -10 | 106 | 94 | 1.2
COc1cc(C)c(C(C)C)cc1S(=O)(=O)n1cnc(C)c1 | . | 34* | 85* | 56 | 43 | 0.3
N#Cc1c(N2CCN(C(=O)c3ccccc3Cl)CC2)nc(-c2ccccc2)c2c1CCCC2 | -1.1 | . | . | . | . | .
CC1=NN(S(=O)(=O)c2ccc(F)cc2)C(=O)c2ccccc2O1 | -0.52 | 99 | . | 99 | 91 | 1.2

Screens from PubChem BioAssay.
